This is a sample that favours compounds with a hit; in the whole collection about 1.9% have one here.
core dimer inh: inhibitors of HCV core protein dimerization, primary screen, biochemical, TR-FRET, high-throughput | 0.33% of 300,000 active | inhibition, % at 5 µM | TR-FRET GST/Flag-core106 dimerization, 1536-well;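 active = inhibition above the mean of all tested compounds plus 3 SD, set per screening campaign, cut at about 45% in these data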
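Test system: GST/Flag-tagged HCV core106 proteins; Medium: KF-containing HEPES buffer, pH 7.45, DTT, CHAPS, BSA; Times: compound-protein-antibody incubation 4 h at 22.5 °C; Detection: TR-FRET 671 and 617 nm emission; Benchmarks: wells lacking GST-core106 and wells with excess unlabelled core106.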
VIM-2 inh: VIM-2 metallo-beta-lactamase inhibitors, primary screen, biochemical, epi-absorbance readout, Pseudomonas aeruginosa enzyme. purified VIM-2, nitrocefin hydrolysis, epi-absorbance fluorescence. inhibition, % at 5.6 µM. 0.89% of 290,000 active. AID 1527, 2009;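 active = inhibition above the mean of all tested compounds plus 3 SD, cutoff set per screening run, cut at about 7.5% in these data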;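 also: red hydrolysis product quenches plate fluorescence so inhibitors raise well fluorescence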
IMP-1 inhibitor: IMP-1 metallo-beta-lactamase inhibitors, primary screen, biochemical, epi-absorbance readout, Pseudomonas aeruginosa enzyme; 0.45% of 290,000 active; AID 1556, 2009; purified IMP-1, nitrocefin hydrolysis, epi-absorbance fluorescence; inhibition, % at 5.6 µM; metallo-beta-lactamase IMP-1 (Pseudomonas aeruginosa);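 active = inhibition above the mean plus 3 SD of all compounds in the same screening run, cut at about 4.5% in these data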
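System: purified recombinant IMP-1 beta-lactamase. Medium: Zinc- and detergent-supplemented HEPES buffer, pH 7.1. Compound: one 5.6 µM dose […]. Schedule: 15 min preincubation plus 25 min reaction at 25 °C. Technique: Epi-absorbance fluorescence, 480 nm excitation, 530 nm emission.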
NadD inh: inhibitors of S. aureus NadD, primary screen, biochemical, colorimetric, uHTS | Nicotinate-nucleotide adenylyltransferase NadD (Staphylococcus aureus N315) | purified NadD enzyme, colorimetric absorbance read-out | AID 602399, 2012 | inhibition, % at 20 µM | 0.78% of 360,000 active; in the data active = inhibition above about 26%
NadD inh conf: inhibitors of S. aureus NadD, confirmation, biochemical, colorimetric, single concentration | shares compounds with NadD inh | purified S. aureus NadD, colorimetric enzyme assay | inhibition, % at 20 µM | 13% of 2,000 active; in the data active = inhibition mostly above about 42%, no sharp cut-off; inactive = mostly below about 42%
Of the large screens only hits and unclear results are named; the others gave an inactive call (follow-up assays come after a bar, where shown); ! = not active in a repeat.

CCc1cccc(NC(=O)C2CC2c2ccccc2)c1 (stereo not drawn)	none
O=C(c1ccc2c(=O)n(Cc3ccco3)c(=S)[nH]c2c1)N1CCN(Cc2ccccc2)CC1	NadD inh 55.5 | NadD inh conf 36.5
COc1ccc(-c2csc(/C(C#N)=C\c3ccc(O)c([N+](=O)[O-])c3)n2)cc1OC	NadD inh 27.3 | NadD inh conf inactive
COc1cc(/C=C2\SC(=S)N(C(C(=O)O)c3ccccc3)C2=O)cc(OC)c1OC (stereo not drawn)	none
O=C(O)CSc1c2c(nc3cc(C(=O)Nc4cccc(C(F)(F)F)c4)ccc13)CCC2	NadD inh 34.2 | NadD inh conf inactive
Cc1cc2cc(CNS(=O)(=O)c3ccc4ccccc4c3)ccc2n1C	NadD inh 35.1 | NadD inh conf inactive
Cc1cccc(OCC(=O)OC(C)CN2CCCCC2)c1 (stereo not drawn)	none
CCOC(=O)c1sc2nc(-c3ccco3)c3c(c2c1N)CC(C)(C)OC3	NadD inh 31.6 (no result: VIM-2 inh, IMP-1 inhibitor) | NadD inh conf inactive
CCCc1cc(=O)[nH]c(SCC(=O)Nc2sc3c(c2C#N)CCC(C)C3)n1 (stereo not drawn)	NadD inh 28 | NadD inh conf inactive
CC1CCc2c(sc(NC(=O)CSc3ncn[nH]3)c2C#N)C1 (stereo not drawn)	none
O=C(c1ccc2c(=O)n(Cc3ccccc3)c(=S)[nH]c2c1)N1CCOCC1	none
CC(=O)c1cccc(NC(=O)C2C3C=CC(C3=C(c3ccccc3)c3ccccc3)C2C(=O)O)c1 (stereo not drawn)	NadD inh 37 | NadD inh conf 50
O=C(c1ccccc1)c1ccc2nc(-c3ccco3)c(-c3ccco3)nc2c1	core dimer inh 47, NadD inh 75 | NadD inh conf inactive
N=C1SCC(=O)N1/N=C/c1ccccc1	none
Cc1sc2ncnc(N3CCC(C(=O)N(C)CC(=O)Nc4ccc(Cl)c(C(F)(F)F)c4)CC3)c2c1C	none (no result: VIM-2 inh, IMP-1 inhibitor)
Cc1ccccc1C(=O)Nc1nnc(CC(=O)N/N=C/c2cn(Cc3ccccc3)c3ccccc23)s1	NadD inh 45.4 | NadD inh conf inactive
O=C(COc1coc(CN2CCc3ccccc32)cc1=O)Nc1ccccc1	none (no result: VIM-2 inh, IMP-1 inhibitor)
Cc1ccc(N(C(=O)CNC(=O)c2ccco2)C(C(=O)NC2CCCC2)c2cccnc2)cc1F (stereo not drawn)	none
c1cncc(CNc2ncnc3sc4c(c23)CCC4)c1	none
O=C(c1ccc2c(c1)[nH]c(=S)n1c3ccccc3nc21)N1CCN(c2cccc(Cl)c2)CC1	NadD inh 39 | NadD inh conf inactive
Cc1cc(C)c(Nc2n[nH]c(=S)s2)cc1C	NadD inh 44 (no result: core dimer inh, VIM-2 inh, IMP-1 inhibitor) | NadD inh conf inactive
COc1ccc(/C=N/N(C)C2=NS(=O)(=O)c3ccccc32)cc1	none
CCN1CCN(CCCNC(=O)CCC(=O)N2CCOc3ccccc32)CC1	none
CC(C)n1c(CNC(=O)c2ccccc2F)nnc1SCC(=O)NC1CCCCC1	NadD inh 32 (no result: core dimer inh, VIM-2 inh, IMP-1 inhibitor) | NadD inh conf inactive
CSc1ncc(CN2CCCC(C(=O)Nc3ccc(-c4ccco4)cc3)C2)cn1 (stereo not drawn)	core dimer inh 57.3, NadD inh 47.1 | NadD inh conf inactive
Cc1ccc(CN(C)c2ccc(S(=O)(=O)N3CCCC3)cn2)cc1	none (no result: core dimer inh, VIM-2 inh, IMP-1 inhibitor)
O=C(NCCN1CCC(n2c(=O)[nH]c3ccccc32)CC1)c1cccc(Cl)c1	none (no result: core dimer inh, VIM-2 inh, IMP-1 inhibitor)
COc1ccc(Br)cc1/C=c1\sc2nc(-c3ccco3)nn2c1=O	core dimer inh 57, NadD inh 40 (no result: VIM-2 inh, IMP-1 inhibitor) | NadD inh conf inactive
CN1CCn2cnc(C(=O)N[C@@H](Cc3ccccc3)C(=O)OC(C)(C)C)c2C1=O	none (no result: core dimer inh, VIM-2 inh, IMP-1 inhibitor)
CCC(C)(C)C1CCC2(CC1)NC(=O)N(CC(=O)N1CCN(S(=O)(=O)c3cc(C)ccc3C)CC1)C2=O (stereo not drawn)	none
O=C(Cc1cc(=O)[nH][nH]1)N/N=C/C=C/c1ccccc1	NadD inh 34 | NadD inh conf 64
N#C/C(=C\c1ccc(-c2cccc([N+](=O)[O-])c2)o1)C(=O)Nc1nc(-c2cccs2)cs1	NadD inh 42 | NadD inh conf inactive
COc1ccc(-c2csc3ncnc(N4CCN(S(=O)(=O)c5cccc(Br)c5)CC4)c23)cc1	NadD inh 31 (no result: VIM-2 inh, IMP-1 inhibitor) | NadD inh conf inactive
Cc1ccc(/C=C/c2nc3sc(C(=O)O)c(C)c3c(=O)[nH]2)cc1[N+](=O)[O-]	NadD inh 35.8 | NadD inh conf inactive
CC1CCCCN1c1nnc(NC(=O)c2cc(-c3ccc(Br)cc3)on2)s1 (stereo not drawn)	NadD inh 31 | NadD inh conf inactive
O=C(Cn1c(=O)c2cccn2c2ccccc21)NCCc1ccccc1	none
CCOc1ccc(NS(=O)(=O)c2ccc3[nH]c(=O)cc(C(=O)O)c3c2)cc1	none
CCCCCCc1c(O)c2ccccc2[nH]c1=O	none
C=CCn1c(=O)/c(=C/c2ccc(C)o2)s/c1=C(/C#N)C(=O)c1ccccc1	NadD inh 30.3 | NadD inh conf inactive
CC1CCN(S(=O)(=O)c2ccc(C(=O)Nc3ccccc3-c3nc4ccccc4[nH]3)cc2)CC1	NadD inh 28.6 | NadD inh conf inactive
CCCOc1ccc(N2C(=O)CC(SC(=N)N3N=C(c4ccccc4)CC3c3ccccc3)C2=O)cc1 (stereo not drawn)	NadD inh 43.4 | NadD inh conf inactive
CC(=O)c1ccc(OCC(=O)NCc2ccc(F)cc2)cc1	none
O=C(/C=C/NNC(=O)c1cccc(Br)c1)c1cccc(Br)c1	NadD inh 30 | NadD inh conf inactive
CCOc1ccc2nc(N3C(=O)C(O)=C(C(=O)c4ccco4)C3c3ccco3)sc2c1 (stereo not drawn)	none (no result: core dimer inh, VIM-2 inh, IMP-1 inhibitor)
Cc1ccc(-c2csc(N3CCN(S(=O)(=O)c4ccc5c(c4)NC(=O)CO5)CC3)n2)cc1	NadD inh 39 | NadD inh conf inactive
Nc1c(S(=O)(=O)c2ccccc2)c2nc3ccccc3nc2n1/N=C/c1ccco1	NadD inh 37 | NadD inh conf inactive
COc1ccc(C2C(C#N)=C(N)OC(C(C)(C)C)=C2C#N)cc1OC (stereo not drawn)	none

Compound activity (PubChem)
